The results in this text go back to ChEMBL document CHEMBL3351329, “Radiosynthesis and evaluation of an 18F-labeled positron emission tomography (PET) radioligand for metabotropic glutamate receptor subtype 4 (mGlu4)” (J Med Chem, 2014).

Data set [1] has as its target Metabotropic glutamate receptor 4 (Rattus norvegicus, UniProt P31423). Put plainly: Displacement of [3H]ML128 from rat mGlu4 receptor expressed in CHO cells after 30 mins by liquid scintillation counting analysis. Type of data set: cell-based. The essentials:
(§1)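 Whole freshly harvested CHO cells stably expressing rat mGlu4 (G418-selected), 50 000 per tube, incubated with 10 nM [3H]1 plus competitor (0.01 nM–10 μM) 30 min at room temperature. Cells pelleted at 4 °C, washed three times with cold medium, lysed in 0.5% NaOH at 56 °C, then counted by liquid scintillation. Nonspecific binding defined with 10 μM unlabeled 1. Triplicates.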

In data set [2] the target is Metabotropic glutamate receptor 4 (Rattus norvegicus) (UniProt P31423). The experiment in a line: Displacement of [3H]ML128 from rat mGlu4 receptor expressed in CHO cells at 10 uM after 30 mins by liquid scintillation counting analysis. In kind it is cell-based. The essentials: as §1
(In a radioligand displacement assay an active substance lowers the binding of a labelled ligand.)

For data set [3], the system named is Striatum. Put plainly: Drug uptake in Sprague-Dawley rat striatum at 37 MBq, iv after 20 mins by PET imaging analysis. In kind it is ADME, organism-based. As to conditions: in vivo. The essentials:
(§2)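 Male Sprague–Dawley rats under 1.0–1.5% isoflurane/nitrous oxide received [18F]3 (37 MBq) via tail-vein catheter. Dynamic PET was acquired for 60 min, followed by CT for anatomy and attenuation correction. Regional brain time–activity curves were generated. For blocking, animals were given iv 5 min before tracer either 2·HCl 10 mg/kg in saline with 10% ethanol and 10% Tween20 (n = 4) or MTEP·HCl 10 mg/kg in 0.9% saline (n = 3).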

Data set [4] relates to Hippocampus. The experiment in a line: Drug uptake in Sprague-Dawley rat hippocampus at 37 MBq, iv after 20 mins by PET imaging analysis. In kind it is ADME, organism-based. Conditions: in vivo. The essentials:
as §2

Data set [5] deals with Thalamus. Put plainly: Drug uptake in Sprague-Dawley rat thalamus at 37 MBq, iv after 20 mins by PET imaging analysis. In kind it is ADME, organism-based. Conditions: in vivo. The procedure, abridged:
as §2

In data set [6] the test system is Cortex. The experiment in a line: Drug uptake in Sprague-Dawley rat cortex at 37 MBq, iv after 20 mins by PET imaging analysis. Type of data set: ADME, organism-based. Conditions: in vivo. The essentials: as §2
In data set [7] the test system is Cerebellum. Put plainly: Drug uptake in Sprague-Dawley rat cerebellum at 37 MBq, iv after 20 mins by PET imaging analysis. Type of data set: ADME, organism-based. As to conditions: in vivo. The essentials: as §2
The test system of data set [8] is Brain. Put plainly: Drug uptake in Sprague-Dawley rat whole brain at 37 MBq, iv after 20 mins by PET imaging analysis. Type of data set: ADME, organism-based. Conditions: in vivo. The procedure, abridged: as §2
Data set [9] relates to Striatum. Put plainly: Drug uptake in Sprague-Dawley rat striatum at 37 MBq, iv administered 5 mins post N-(3-(difluoromethoxy)phenyl)-2-picolinamide hydrochloride challenge measured after 20 mins by PET imaging analysis. Conditions: in vivo. In kind it is ADME, organism-based. The essentials: as §2
Data set [10] deals with Hippocampus. The experiment in a line: Drug uptake in Sprague-Dawley rat hippocampus at 37 MBq, iv administered 5 mins post N-(3-(difluoromethoxy)phenyl)-2-picolinamide hydrochloride challenge measured after 20 mins by PET imaging analysis. Conditions: in vivo. In kind it is ADME, organism-based. The essentials:
as §2

The subject of data set [11] is Thalamus. Put plainly: Drug uptake in Sprague-Dawley rat thalamus at 37 MBq, iv administered 5 mins post N-(3-(difluoromethoxy)phenyl)-2-picolinamide hydrochloride challenge measured after 20 mins by PET imaging analysis. Type of data set: ADME, organism-based. As to conditions: in vivo. The essentials: as §2
Data set [12] has as its system Cortex. The experiment in a line: Drug uptake in Sprague-Dawley rat cortex at 37 MBq, iv administered 5 mins post N-(3-(difluoromethoxy)phenyl)-2-picolinamide hydrochloride challenge measured after 20 mins by PET imaging analysis. Type of data set: ADME, organism-based. Conditions: in vivo. The essentials: as §2
The test system of data set [13] is Cerebellum. Put plainly: Drug uptake in Sprague-Dawley rat cerebellum at 37 MBq, iv administered 5 mins post N-(3-(difluoromethoxy)phenyl)-2-picolinamide hydrochloride challenge measured after 20 mins by PET imaging analysis. Type of data set: ADME, organism-based. Conditions: in vivo. The procedure, abridged:
as §2

Data set [14] deals with Brain. The experiment in a line: Drug uptake in Sprague-Dawley rat whole brain at 37 MBq, iv administered 5 mins post N-(3-(difluoromethoxy)phenyl)-2-picolinamide hydrochloride challenge measured after 20 mins by PET imaging analysis. Type of data set: ADME, organism-based. As to conditions: in vivo. The essentials: as §2
In data set [15] the test system is Striatum. The experiment in a line: Drug uptake in Sprague-Dawley rat striatum at 37 MBq, iv administered 5 mins post MTEP.HCl challenge measured after 20 mins by PET imaging analysis. Conditions: in vivo. In kind it is ADME, organism-based. The essentials: as §2
For data set [16], the system named is Hippocampus. The experiment in a line: Drug uptake in Sprague-Dawley rat hippocampus at 37 MBq, iv administered 5 mins post MTEP.HCl challenge measured after 20 mins by PET imaging analysis. In kind it is ADME, organism-based. As to conditions: in vivo. The procedure, abridged: as §2
Data set [17] has as its system Thalamus. Put plainly: Drug uptake in Sprague-Dawley rat thalamus at 37 MBq, iv administered 5 mins post MTEP.HCl challenge measured after 20 mins by PET imaging analysis. In kind it is ADME, organism-based. Conditions: in vivo. The procedure, abridged: as §2
The test system of data set [18] is Cortex. Put plainly: Drug uptake in Sprague-Dawley rat cortex at 37 MBq, iv administered 5 mins post MTEP.HCl challenge measured after 20 mins by PET imaging analysis. In kind it is ADME, organism-based. Conditions: in vivo. The procedure, abridged:
as §2

Data set [19] relates to Cerebellum. Put plainly: Drug uptake in Sprague-Dawley rat cerebellum at 37 MBq, iv administered 5 mins post MTEP.HCl challenge measured after 20 mins by PET imaging analysis. In kind it is ADME, organism-based. Conditions: in vivo. The essentials:
as §2

In data set [20] the test system is Brain. The experiment in a line: Drug uptake in Sprague-Dawley rat whole brain at 37 MBq, iv administered 5 mins post MTEP.HCl challenge measured after 20 mins by PET imaging analysis. As to conditions: in vivo. Type of data set: ADME, organism-based. The procedure, abridged: as §2
Data set [21] is described as follows: Drug metabolism in iv dosed Sprague-Dawley rat blood after 5 mins. In kind it is ADME, organism-based. As to conditions: read-out: Drug metabolism.
The nature of data set [22]: Drug metabolism in iv dosed rhesus monkey blood after 5 mins. As to conditions: in vivo.
Data set [23] has as its system Striatum (Macaca mulatta). The experiment in a line: Drug uptake in rhesus monkey striatum at 189 MBq, iv after 3 mins by PET imaging analysis. As to conditions: in vivo, 0.05 h.
Data set [24] deals with Thalamus (Macaca mulatta). The experiment in a line: Drug uptake in rhesus monkey thalamus at 189 MBq, iv after 3 mins by PET imaging analysis. Conditions: in vivo, 0.05 h.
Data set [25] relates to Striatum (Macaca mulatta). The experiment in a line: Drug uptake in rhesus monkey striatum at 189 MBq, iv after 20 mins by PET imaging analysis. As to conditions: in vivo.
Data set [26] relates to Thalamus (Macaca mulatta). Put plainly: Drug uptake in rhesus monkey thalamus at 189 MBq, iv after 20 mins by PET imaging analysis. As to conditions: in vivo.
Data set [27] concerns Striatum (Macaca mulatta). The experiment in a line: Drug uptake in rhesus monkey striatum at 189 MBq, iv after 40 mins by PET imaging analysis. As to conditions: in vivo.
The subject of data set [28] is Thalamus (Macaca mulatta). Put plainly: Drug uptake in rhesus monkey thalamus at 189 MBq, iv after 40 mins by PET imaging analysis. As to conditions: in vivo.
Data set [29] relates to Cerebellum (Macaca mulatta). The experiment in a line: Drug uptake in rhesus monkey cerebellum at 189 MBq, iv after 3 mins by PET imaging analysis. As to conditions: in vivo, 0.05 h.
For data set [30], the system named is Hippocampus (Macaca mulatta). The experiment in a line: Drug uptake in rhesus monkey hippocampus at 189 MBq, iv after 3 mins by PET imaging analysis. Conditions: in vivo, 0.05 h.
Data set [31] deals with Cerebellum (Macaca mulatta). The experiment in a line: Drug uptake in rhesus monkey cerebellum at 189 MBq, iv after 20 mins by PET imaging analysis. Conditions: in vivo.
Data set [32] can be described thus: Drug uptake in rhesus monkey cerebellum at 189 MBq, iv after 40 mins by PET imaging analysis. As to conditions: in vivo.
Data set [33] has as its system Hippocampus (Macaca mulatta). Put plainly: Drug uptake in rhesus monkey hippocampus at 189 MBq, iv after 20 mins by PET imaging analysis. As to conditions: in vivo.
Another data set relates to Macaca mulatta. Put plainly: Drug uptake in rhesus monkey hippocampus at 189 MBq, iv after 40 mins by PET imaging analysis. Conditions: in vivo.
In data set [34] the target is Metabotropic glutamate receptor 8 (Homo sapiens) (UniProt O00222). The experiment in a line: Binding affinity to human mGlu8 receptor.
The target in data set [35] is Metabotropic glutamate receptor 1 (Homo sapiens) (UniProt Q13255). Put plainly: Activity at human mGlu1 receptor expressed in CHO cells after 45 mins by intracellular inositol phosphates accumulation assay.
Data set [36] has as its target Metabotropic glutamate receptor 5 (Homo sapiens) (UniProt P41594). The experiment in a line: Activity at human mGlu5 receptor expressed in CHO cells after 45 mins by intracellular inositol phosphates accumulation assay.

Activity calls are given as the source filed them. The rule behind the calls is not given here.

Sequence of Metabotropic glutamate receptor 4 (Rattus norvegicus) (P31423 whole entry): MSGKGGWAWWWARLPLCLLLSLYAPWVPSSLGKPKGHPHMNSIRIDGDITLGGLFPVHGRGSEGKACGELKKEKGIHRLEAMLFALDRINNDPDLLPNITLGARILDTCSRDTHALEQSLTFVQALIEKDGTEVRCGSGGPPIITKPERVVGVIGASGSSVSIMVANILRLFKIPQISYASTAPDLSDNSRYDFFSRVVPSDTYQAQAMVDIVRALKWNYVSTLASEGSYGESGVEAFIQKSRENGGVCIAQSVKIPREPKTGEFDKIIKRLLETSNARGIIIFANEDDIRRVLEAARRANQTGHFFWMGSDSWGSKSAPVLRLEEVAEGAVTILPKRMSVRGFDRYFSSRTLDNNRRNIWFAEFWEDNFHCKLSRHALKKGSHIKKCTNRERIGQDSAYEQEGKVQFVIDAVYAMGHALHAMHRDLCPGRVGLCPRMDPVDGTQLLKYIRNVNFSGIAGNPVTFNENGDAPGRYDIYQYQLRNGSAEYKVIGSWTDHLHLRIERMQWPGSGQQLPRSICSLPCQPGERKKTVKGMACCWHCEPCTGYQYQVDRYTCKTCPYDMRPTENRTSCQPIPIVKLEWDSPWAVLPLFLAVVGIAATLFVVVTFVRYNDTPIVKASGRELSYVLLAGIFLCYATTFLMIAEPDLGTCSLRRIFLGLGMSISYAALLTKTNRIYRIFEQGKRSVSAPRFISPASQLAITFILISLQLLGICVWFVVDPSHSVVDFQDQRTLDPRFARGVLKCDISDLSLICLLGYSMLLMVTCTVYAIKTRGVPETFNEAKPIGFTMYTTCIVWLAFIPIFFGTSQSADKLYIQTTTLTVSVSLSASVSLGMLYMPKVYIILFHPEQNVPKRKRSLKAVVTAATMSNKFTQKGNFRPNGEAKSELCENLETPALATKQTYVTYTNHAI
Sequence of Metabotropic glutamate receptor 4 (P31423 whole entry): as above
Sequence of Metabotropic glutamate receptor 1 (Homo sapiens) (Q13255 19-1194 limits assumed): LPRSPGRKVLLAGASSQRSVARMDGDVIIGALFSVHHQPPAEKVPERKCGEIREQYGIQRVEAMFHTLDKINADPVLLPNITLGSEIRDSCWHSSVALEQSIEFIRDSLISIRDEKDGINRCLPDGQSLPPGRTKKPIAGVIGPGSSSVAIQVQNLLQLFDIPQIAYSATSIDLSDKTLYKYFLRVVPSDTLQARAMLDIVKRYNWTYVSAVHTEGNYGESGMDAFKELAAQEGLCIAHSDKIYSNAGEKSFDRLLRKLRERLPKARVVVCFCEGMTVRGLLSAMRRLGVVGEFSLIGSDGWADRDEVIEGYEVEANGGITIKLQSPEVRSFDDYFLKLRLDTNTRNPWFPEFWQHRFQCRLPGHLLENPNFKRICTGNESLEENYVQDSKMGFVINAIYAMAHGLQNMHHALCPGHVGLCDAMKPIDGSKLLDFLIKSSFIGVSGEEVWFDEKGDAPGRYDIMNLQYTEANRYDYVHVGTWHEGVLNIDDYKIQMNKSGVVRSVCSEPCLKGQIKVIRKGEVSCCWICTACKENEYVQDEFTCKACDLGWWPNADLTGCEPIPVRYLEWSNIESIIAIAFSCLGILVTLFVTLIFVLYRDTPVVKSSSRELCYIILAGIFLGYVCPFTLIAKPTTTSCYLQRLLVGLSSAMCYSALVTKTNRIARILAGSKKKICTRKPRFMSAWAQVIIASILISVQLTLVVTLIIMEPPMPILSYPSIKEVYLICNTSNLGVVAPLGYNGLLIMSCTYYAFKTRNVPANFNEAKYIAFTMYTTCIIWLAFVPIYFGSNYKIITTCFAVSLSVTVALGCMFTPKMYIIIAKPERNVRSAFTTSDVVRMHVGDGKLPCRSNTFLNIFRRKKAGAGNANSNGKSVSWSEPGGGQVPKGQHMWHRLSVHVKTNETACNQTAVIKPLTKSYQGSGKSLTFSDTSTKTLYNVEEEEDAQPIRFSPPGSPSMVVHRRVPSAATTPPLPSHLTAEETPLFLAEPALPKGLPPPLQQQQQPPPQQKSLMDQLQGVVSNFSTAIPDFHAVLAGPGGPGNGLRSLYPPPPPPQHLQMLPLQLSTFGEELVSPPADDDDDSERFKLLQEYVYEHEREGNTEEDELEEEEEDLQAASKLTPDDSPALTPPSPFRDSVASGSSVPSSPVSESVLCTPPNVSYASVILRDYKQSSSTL
Sequence of Metabotropic glutamate receptor 8 (Homo sapiens) (O00222 whole entry): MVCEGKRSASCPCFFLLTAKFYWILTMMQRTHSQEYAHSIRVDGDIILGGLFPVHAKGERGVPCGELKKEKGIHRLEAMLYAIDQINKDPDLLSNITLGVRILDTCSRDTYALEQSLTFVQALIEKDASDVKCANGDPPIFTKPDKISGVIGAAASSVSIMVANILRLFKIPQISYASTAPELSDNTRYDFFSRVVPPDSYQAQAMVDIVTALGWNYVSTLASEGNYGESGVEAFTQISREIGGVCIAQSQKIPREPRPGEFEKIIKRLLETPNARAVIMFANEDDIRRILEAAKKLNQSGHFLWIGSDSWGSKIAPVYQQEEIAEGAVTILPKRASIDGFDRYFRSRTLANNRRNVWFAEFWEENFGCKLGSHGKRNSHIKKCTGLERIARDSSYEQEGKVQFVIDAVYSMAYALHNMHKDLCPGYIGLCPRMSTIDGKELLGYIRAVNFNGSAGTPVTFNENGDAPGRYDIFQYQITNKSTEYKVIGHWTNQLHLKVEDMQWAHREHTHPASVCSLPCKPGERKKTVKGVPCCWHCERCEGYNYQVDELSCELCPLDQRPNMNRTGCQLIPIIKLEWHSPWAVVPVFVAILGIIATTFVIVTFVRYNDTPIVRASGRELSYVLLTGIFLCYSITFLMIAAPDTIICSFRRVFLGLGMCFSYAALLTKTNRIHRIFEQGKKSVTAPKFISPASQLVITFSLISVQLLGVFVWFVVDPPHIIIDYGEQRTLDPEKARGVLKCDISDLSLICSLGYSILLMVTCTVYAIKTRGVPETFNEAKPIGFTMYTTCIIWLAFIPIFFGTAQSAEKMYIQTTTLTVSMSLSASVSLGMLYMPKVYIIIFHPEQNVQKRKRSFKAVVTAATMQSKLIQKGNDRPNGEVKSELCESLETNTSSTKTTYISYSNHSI
Sequence of Metabotropic glutamate receptor 5 (Homo sapiens) (P41594 21-1212 limits assumed): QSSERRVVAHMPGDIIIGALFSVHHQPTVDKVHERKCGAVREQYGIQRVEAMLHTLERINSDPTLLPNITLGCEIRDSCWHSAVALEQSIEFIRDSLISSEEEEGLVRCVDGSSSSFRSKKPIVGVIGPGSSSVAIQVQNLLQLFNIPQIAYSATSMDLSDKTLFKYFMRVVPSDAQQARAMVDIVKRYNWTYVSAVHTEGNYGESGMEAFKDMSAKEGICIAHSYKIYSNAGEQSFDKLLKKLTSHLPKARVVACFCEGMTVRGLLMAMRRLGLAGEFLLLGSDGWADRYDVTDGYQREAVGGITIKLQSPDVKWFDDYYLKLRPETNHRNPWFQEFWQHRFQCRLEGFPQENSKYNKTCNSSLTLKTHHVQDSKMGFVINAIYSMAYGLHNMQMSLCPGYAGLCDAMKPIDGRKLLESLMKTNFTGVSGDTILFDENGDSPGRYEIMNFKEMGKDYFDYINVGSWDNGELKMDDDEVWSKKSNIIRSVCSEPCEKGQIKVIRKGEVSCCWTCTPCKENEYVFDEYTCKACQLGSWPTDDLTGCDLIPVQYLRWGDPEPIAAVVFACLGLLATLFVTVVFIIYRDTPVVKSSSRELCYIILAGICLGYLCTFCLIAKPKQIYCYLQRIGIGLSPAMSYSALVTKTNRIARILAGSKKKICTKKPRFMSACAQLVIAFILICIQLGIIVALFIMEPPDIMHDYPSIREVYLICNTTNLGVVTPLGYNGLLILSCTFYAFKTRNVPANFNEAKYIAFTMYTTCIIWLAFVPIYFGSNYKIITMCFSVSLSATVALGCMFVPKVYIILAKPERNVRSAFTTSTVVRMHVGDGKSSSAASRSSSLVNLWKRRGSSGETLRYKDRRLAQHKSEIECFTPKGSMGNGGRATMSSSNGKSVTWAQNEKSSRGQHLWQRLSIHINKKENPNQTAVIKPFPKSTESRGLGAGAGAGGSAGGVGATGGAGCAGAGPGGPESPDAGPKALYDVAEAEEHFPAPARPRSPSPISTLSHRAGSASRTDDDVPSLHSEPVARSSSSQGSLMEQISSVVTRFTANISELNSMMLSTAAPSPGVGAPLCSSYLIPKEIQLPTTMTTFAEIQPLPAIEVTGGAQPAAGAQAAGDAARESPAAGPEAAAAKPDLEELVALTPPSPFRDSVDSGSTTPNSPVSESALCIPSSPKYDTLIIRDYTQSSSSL

Usually inhibition stands for how much of the control response was suppressed. On to `O=C(Nc1ccc(N2C(=O)c3cccc(I)c3C2=O)c(Cl)c1)c1ccccn1`, for which the IC50 is 26.3 nM in data set [1] (read-out: IC50) and 29.5 nM in data set [1] (read-out: pIC50 (converted)). For the same compound, in data set [2], the inhibition worked out at 96%.
For `O=C(Nc1ccc(N2C(=O)c3cccc(Br)c3C2=O)c(Cl)c1)c1ccccn1`, in [1] (read-out: IC50), the IC50 was found to be 11.8 nM. In data set [2], this compound gave an inhibition of 96.6%.
Consider `O=C(Nc1ccc(N2C(=O)c3cccc([18F])c3C2=O)c(Cl)c1)c1ccccn1`, for which the Drug uptake result in the data set on Striatum [3], in the data set on Hippocampus [4], in the data set with Thalamus [5], in the data set on Cortex [6], in the data set on Cerebellum [7] and in the data set on Brain [8] was “Active” each time. Moreover, the Drug uptake result in the data set with Striatum [9], in the data set on Hippocampus [10], in the data set with Thalamus [11], with Cortex [12], with Cerebellum [13] and in the data set with Brain [14] was “Active” throughout. The Drug uptake result in the data set on Striatum [15], in the data set with Hippocampus [16], with Thalamus [17], with Cortex [18], with Cerebellum [19] and with Brain [20] was “Active” each time. Besides, the Drug uptake entry is “Active” in [23]; “Active” in data set [24]; 50% in [25]; 50% in data set [26]; “Active” in data set [27]; “Active” in data set [28]. Also, the Drug uptake entry was “Active” in [29]; “Active” in data set [30]; 50% in data set [31]; “Active” in data set [32]; 50% in [33]; “Active” in the data set on Macaca mulatta. Moreover, in [21], the metabolised at 5 min was found to be 90%. In data set [22], the Stability result is “Unstable”.
Turning to `Cc1cccc2c1C(=O)N(c1ccc(NC(=O)c3ccccn3)cc1Cl)C2=O`, the IC50 in [1] (read-out: IC50) was determined as 4.2 nM. The compound further registered an inhibition in data set [2] of 99.4%.
For the compound `O=C(Nc1ccc(N2C(=O)c3cccc(F)c3C2=O)c(Cl)c1)c1ccccn1`, in data set [1] (read-out: IC50), the IC50 was 5.1 nM. For the same compound, in data set [2], the inhibition stood at 99.4%. Further, the result in [34], in data set [35] and in data set [36] was Active.
As to `COc1cc(NC(=O)c2ccccn2)ccc1Cl`, in data set [2], the inhibition came to 100%.
`O=C(Nc1cccc(OC(F)F)c1)c1ccccn1`: the inhibition in data set [2] stood at 99.1%.
